From ChEMBL document CHEMBL5131562, “1,3-Dioxane-Linked Novel Bacterial Topoisomerase Inhibitors: Expanding Structural Diversity and the Antibacterial Spectrum” (ACS Med Chem Lett, 2022)
Values after ≈ are worked out from the molar mass of the structure shown.

Legend:
[1] = tested on: Neisseria gonorrhoeae; experiment: Antimicrobial activity against wild type Neisseria gonorrhoeae P strain incubated for 20 to 24 hrs by CLSI protocol based broth microdilution method; assay type: functional; conditions: time 20-24 hrs
[2] = tested on: Neisseria gonorrhoeae; experiment: Antimicrobial activity against wild type Neisseria gonorrhoeae V strain harbouring type 2 topoisomerase GyrA S91F, D95G and ParC S87R mutant incubated for 20 to 24 hrs by CLSI protocol based broth microdilution method; assay type: functional; conditions: time 20-24 hrs
[3] = tested on: Neisseria gonorrhoeae; experiment: Antimicrobial activity against Neisseria gonorrhoeae K strain harbouring type 2 topoisomerase GyrA S91F, D95N and ParC S87R, S88P mutant incubated for 20 to 24 hrs by CLSI protocol based broth microdilution method; assay type: functional; conditions: time 20-24 hrs
[4] = tested on: Neisseria gonorrhoeae; experiment: Antimicrobial activity against wild type Neisseria gonorrhoeae F strain incubated for 20 to 24 hrs by CLSI protocol based broth microdilution method; assay type: functional; conditions: time 20-24 hrs
[5] = tested on: Neisseria gonorrhoeae; experiment: Antimicrobial activity against wild type Neisseria gonorrhoeae ATCC 49226 incubated for 20 to 24 hrs by CLSI protocol based broth microdilution method; assay type: functional; conditions: time 20-24 hrs
[6] = tested on: Neisseria gonorrhoeae; experiment: Antimicrobial activity against wild type Neisseria gonorrhoeae Y strain harbouring type 2 topoisomerase GyrA S91F, D95G and ParC S87R mutant incubated for 20 to 24 hrs by CLSI protocol based broth microdilution method; assay type: functional; conditions: time 20-24 hrs
[7] = tested on: Neisseria gonorrhoeae; experiment: Antimicrobial activity against wild type Neisseria gonorrhoeae O strain incubated for 20 to 24 hrs by CLSI protocol based broth microdilution method; assay type: functional; conditions: time 20-24 hrs
[8] = tested on: Neisseria gonorrhoeae; experiment: Antimicrobial activity against Neisseria gonorrhoeae G strain harbouring type 2 topoisomerase GyrA S91F and ParE G410V mutant incubated for 20 to 24 hrs by CLSI protocol based broth microdilution method; assay type: functional; conditions: time 20-24 hrs
[9] = target: DNA gyrase (Staphylococcus aureus, UniProt P0A0K8+P20831); experiment: Inhibition of Staphylococcus aureus DNA gyrase supercoiling activity incubated for 25 min by ethidium bromide/bromophenol blue staining based agarose gel electrophoresis analysis; assay type: protein-complex assay
[10] = tested on: Staphylococcus aureus; experiment: Antibacterial activity against Staphylococcus aureus ATCC 29213 by CLSI method; assay type: functional
[11] = tested on: Staphylococcus aureus; experiment: Antibacterial activity against Staphylococcus aureus harbouring GyrA D83N mutant by CLSI method; assay type: functional
[12] = tested on: Staphylococcus aureus; experiment: Selectivity ratio of IC50 for inhibition of Staphylococcus aureus DNA topoisomerase 4 decatenation activity to IC50 for inhibition of Staphylococcus aureus DNA gyrase supercoiling activity
[13] = Cytotoxicity activity against human K562 cells assessed as inhibition of cellular growth; assay type: toxicity, cell-based
Method in brief: (§1)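 Human K562 leukemia cells were tested alongside K/VP.5, an etoposide-resistant clonal subline derived from them that has reduced levels of human topoisomerase IIα. Cell growth inhibition was expressed as an IC50.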

[14] = tested on: Staphylococcus aureus; experiment: Antibacterial activity against cystic fibrosis isolate Staphylococcus aureus by CLSI method; assay type: functional
[15] = tested on: Staphylococcus aureus; experiment: Antibacterial activity against methicillin-resistant Staphylococcus aureus USA300 by CLSI method; assay type: functional
[16] = Metabolic stability in mouse liver microsomes assessed as half life; assay type: ADME, Microsome
[17] = target: Voltage-gated inwardly rectifying potassium channel KCNH2 (Homo sapiens, UniProt Q12809); experiment: Inhibition of hERG cardiac ion channel; assay type: toxicity
Method in brief: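 hERG channel inhibition was run by a contract lab. […] Determinations were made in duplicate or triplicate (n = 2 or 3).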

[18] = tested on: Staphylococcus aureus; experiment: Antibacterial activity against Staphylococcus aureus 3527 by CLSI method; assay type: functional
[19] = target: Topoisomerase IV (Staphylococcus aureus, UniProt P0C1S7+P0C1U9); experiment: Inhibition of Staphylococcus aureus DNA topoisomerase 4 decatenation activity using kDNA as substrate incubated for 10 to 20 min by ethidium bromide/bromophenol blue staining based agarose gel electrophoresis analysis; assay type: protein-complex assay
[20] = Cytotoxicity activity against human K/VP.5 cells assessed as inhibition of cellular growth; assay type: toxicity, cell-based; method in brief: as §1

## COc1ccc2ncc(F)c(C[C@H](O)[C@H]3OC[C@H](NCc4cc5c(nn4)OCCO5)CO3)c2n1
[1]
  MIC: 32 µg/mL (≈ 67.6 µM)
[2]
  MIC: 8 µg/mL (≈ 16.9 µM)
[3]
  MIC: > 32 µg/mL
[4]
  MIC: 8 µg/mL (≈ 16.9 µM)
[5]
  MIC: 32 µg/mL (≈ 67.6 µM)
[6]
  MIC: 16 µg/mL (≈ 33.8 µM)
[7]
  MIC: 32 µg/mL (≈ 67.6 µM)
[8]
  MIC: > 32 µg/mL

## COc1ccc2ncc(F)c(C[C@H](O)[C@H]3OC[C@H](NCc4ccc5c(n4)NC(=O)CO5)CO3)c2n1
[1]
  MIC: ≤ 0.03 µg/mL
[2]
  MIC: ≤ 0.03 µg/mL
[3]
  MIC: ≤ 0.03 µg/mL
[4]
  MIC: 0.06 µg/mL (≈ 0.124 µM)
[5]
  MIC: ≤ 0.03 µg/mL
[6]
  MIC: ≤ 0.03 µg/mL
[7]
  MIC: ≤ 0.03 µg/mL
[8]
  MIC: 0.25 µg/mL (≈ 0.515 µM)

## O=c1ccc2ncc(F)c3c2n1CC3C[C@H]1OC[C@H](NCc2cc3c(cn2)OCCC3)CO1 (stereo partly specified)
[1]
  MIC: 2 µg/mL (≈ 4.42 µM)
[9]
  IC50: 2.1 µM
[10]
  MIC: 0.25 µg/mL (≈ 0.553 µM)
[2]
  MIC: ≤ 0.03 µg/mL
[3]
  MIC: 1 µg/mL (≈ 2.21 µM)
[11]
  MIC: 8 µg/mL (≈ 17.7 µM)
[12]
  Ratio IC50: 0.76
[13]
  IC50: 268 µM
[4]
  MIC: 0.12 µg/mL (≈ 0.265 µM)
[14]
  MIC: 0.5 µg/mL (≈ 1.11 µM)
[15]
  MIC: 1 µg/mL (≈ 2.21 µM)
[5]
  MIC: 2 µg/mL (≈ 4.42 µM)
[6]
  MIC: 0.25 µg/mL (≈ 0.553 µM)
[16]
  half-life: 18.3 min
[17]
  IC50: 125 µM
[7]
  MIC: 2 µg/mL (≈ 4.42 µM)
[18]
  MIC: 1 µg/mL (≈ 2.21 µM)
[8]
  MIC: 8 µg/mL (≈ 17.7 µM)
[19]
  IC50: 1.6 µM
[20]
  IC50: 187 µM

## O=c1ccc2ccc(F)c3c2n1CC3C[C@H]1OC[C@H](NCc2cc3c(nn2)OCCS3)CO1 (stereo partly specified)
[1]
  MIC: 16 µg/mL (≈ 34 µM)
[9]
  IC50: 1.7 µM
[10]
  MIC: 0.5 µg/mL (≈ 1.06 µM)
[2]
  MIC: 4 µg/mL (≈ 8.5 µM)
[3]
  MIC: 32 µg/mL (≈ 68 µM)
[11]
  MIC: 8 µg/mL (≈ 17 µM)
[12]
  Ratio IC50: 4.4
[13]
  IC50: 38.7 µM
[4]
  MIC: 2 µg/mL (≈ 4.25 µM)
[14]
  MIC: 0.5 µg/mL (≈ 1.06 µM)
[15]
  MIC: 1 µg/mL (≈ 2.13 µM)
[5]
  MIC: 16 µg/mL (≈ 34 µM)
[6]
  MIC: 2 µg/mL (≈ 4.25 µM)
[16]
  half-life: 21.9 min
[17]
  IC50: 200 µM
[7]
  MIC: 16 µg/mL (≈ 34 µM)
[18]
  MIC: 1 µg/mL (≈ 2.13 µM)
[8]
  MIC: 32 µg/mL (≈ 68 µM)
[19]
  IC50: 7.4 µM
[20]
  IC50: 103 µM

## O=C1COc2ccc(CN[C@H]3CO[C@H](CC4Cn5c(=O)ccc6ccc(F)c4c65)OC3)nc2N1 (stereo partly specified)
[1]
  MIC: 0.25 µg/mL (≈ 0.536 µM)
[9]
  IC50: 1.6 µM
[10]
  MIC: 0.5 µg/mL (≈ 1.07 µM)
[2]
  MIC: ≤ 0.03 µg/mL
[3]
  MIC: 0.12 µg/mL (≈ 0.257 µM)
[11]
  MIC: 4 µg/mL (≈ 8.58 µM)
[12]
  Ratio IC50: 0.81
[13]
  IC50: 101 µM
[4]
  MIC: 0.06 µg/mL (≈ 0.129 µM)
[14]
  MIC: 0.5 µg/mL (≈ 1.07 µM)
[15]
  MIC: 0.25 µg/mL (≈ 0.536 µM)
[5]
  MIC: 0.12 µg/mL (≈ 0.257 µM)
[6]
  MIC: 0.12 µg/mL (≈ 0.257 µM)
[16]
  half-life: 18.4 min
[17]
  IC50: 30 µM
[7]
  MIC: 0.25 µg/mL (≈ 0.536 µM)
[18]
  MIC: 0.25 µg/mL (≈ 0.536 µM)
[8]
  MIC: 0.25 µg/mL (≈ 0.536 µM)
[19]
  IC50: 1.3 µM
[20]
  IC50: 127 µM

## COc1ccc2ncc(F)c(C[C@H](O)[C@H]3OC[C@H](NCc4ccc5c(c4)OCCO5)CO3)c2n1
[1]
  MIC: ≤ 0.03 µg/mL
[2]
  MIC: ≤ 0.03 µg/mL
[3]
  MIC: ≤ 0.03 µg/mL
[4]
  MIC: ≤ 0.03 µg/mL
[5]
  MIC: ≤ 0.03 µg/mL
[6]
  MIC: ≤ 0.03 µg/mL
[7]
  MIC: ≤ 0.03 µg/mL
[8]
  MIC: 0.5 µg/mL (≈ 1.06 µM)

## O=c1ccc2ncc(=O)n3c2n1CC3CN1CCC(NCc2cc3c(cn2)OCCC3)CC1 (racemic)
[10]
  MIC: 0.25 µg/mL (≈ 0.557 µM)
[11]
  MIC: 8 µg/mL (≈ 17.8 µM)
[14]
  MIC: 0.25 µg/mL (≈ 0.557 µM)
[15]
  MIC: 0.25 µg/mL (≈ 0.557 µM)
[18]
  MIC: 0.25 µg/mL (≈ 0.557 µM)

## O=C1CSc2ccc(CN[C@H]3CO[C@H](CC4Cn5c(=O)ccc6ncc(F)c4c65)OC3)nc2N1 (stereo partly specified)
[9]
  IC50: 1.4 µM
[10]
  MIC: 1 µg/mL (≈ 2.07 µM)
[11]
  MIC: 8 µg/mL (≈ 16.5 µM)
[12]
  Ratio IC50: 1.5
[13]
  IC50: 81.7 µM
[14]
  MIC: 1 µg/mL (≈ 2.07 µM)
[15]
  MIC: 1 µg/mL (≈ 2.07 µM)
[16]
  half-life: 36.4 min
[17]
  IC50: 55 µM
[18]
  MIC: 1 µg/mL (≈ 2.07 µM)
[19]
  IC50: 2.1 µM
[20]
  IC50: 128 µM

## O=c1ccc2ccc(F)c3c2n1CC3C[C@H]1OC[C@H](NCc2ccc3c(c2)OCCO3)CO1 (stereo partly specified)
[1]
  MIC: 0.25 µg/mL (≈ 0.553 µM)
[9]
  IC50: 0.23 µM
[10]
  MIC: 0.125 µg/mL (≈ 0.276 µM)
[2]
  MIC: ≤ 0.03 µg/mL
[3]
  MIC: 0.12 µg/mL (≈ 0.265 µM)
[11]
  MIC: 4 µg/mL (≈ 8.84 µM)
[12]
  Ratio IC50: 2.6
[13]
  IC50: 29.1 µM
[4]
  MIC: ≤ 0.03 µg/mL
[14]
  MIC: 0.25 µg/mL (≈ 0.553 µM)
[15]
  MIC: 0.25 µg/mL (≈ 0.553 µM)
[5]
  MIC: 0.12 µg/mL (≈ 0.265 µM)
[6]
  MIC: ≤ 0.03 µg/mL
[16]
  half-life: 3.26 min
[17]
  IC50: 35 µM
[7]
  MIC: 0.25 µg/mL (≈ 0.553 µM)
[18]
  MIC: 0.25 µg/mL (≈ 0.553 µM)
[8]
  MIC: 0.5 µg/mL (≈ 1.11 µM)
[19]
  IC50: 0.6 µM
[20]
  IC50: 33.9 µM
